In ChEMBL document CHEMBL4020814, “Synthesis, Binding Mode, and Antihyperglycemic Activity of Potent and Selective (5-Imidazol-2-yl-4-phenylpyrimidin-2-yl)[2-(2-pyridylamino)ethyl]amine Inhibitors of Glycogen Synthase Kinase 3” (J Med Chem, 2017):
pIC50: −log10 of the molar value.

Assays:
Angiopoietin-1 receptor = Angiopoietin-1 receptor (Homo sapiens, UniProt Q02763)
[1] = target: Casein kinase I isoform epsilon (Homo sapiens, UniProt P49674); assay: Inhibition of human CK1epsilon using biotin peptide substrate after 1 hr by scintillation counting method
Sequence of Casein kinase I isoform epsilon (P49674 whole entry, canonical isoform): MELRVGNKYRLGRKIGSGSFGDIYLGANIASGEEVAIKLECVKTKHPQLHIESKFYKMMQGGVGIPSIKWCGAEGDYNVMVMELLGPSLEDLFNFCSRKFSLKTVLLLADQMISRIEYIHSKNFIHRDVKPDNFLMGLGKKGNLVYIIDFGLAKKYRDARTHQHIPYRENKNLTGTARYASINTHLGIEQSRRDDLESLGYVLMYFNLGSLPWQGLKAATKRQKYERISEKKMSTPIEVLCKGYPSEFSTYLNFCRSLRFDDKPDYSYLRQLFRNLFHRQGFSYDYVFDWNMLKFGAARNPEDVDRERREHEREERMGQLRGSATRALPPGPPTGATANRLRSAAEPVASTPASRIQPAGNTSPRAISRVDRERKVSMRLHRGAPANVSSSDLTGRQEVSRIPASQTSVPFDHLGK

[2] = Stability in human liver microsomes assessed as half life; type: ADME, microsome
Rattus norvegicus [3] = assay: Toxicity in diabetic ZDF rat assessed as increase in beta-catenin mRNA levels in brain administered at 130 mg/kg/day infused over 20 hrs; type: organism-based; details: in vivo
[4] = Oral bioavailability in diabetic ZDF fa/fa rat at 8 mg/kg administered 4.5 and 0.5 hrs prior to oral glucose challenge; type: ADME, organism-based; details: in vivo
[5] = Plasma concentration in diabetic db/db mouse at 30 mg/kg administered at 4.5 and 0.5 hrs prior to oral glucose challenge measured 20 mins post second dose; details: plasma
[6] = Half life in diabetic ZDF fa/fa rat at 8 mg/kg administered 4.5 and 0.5 hrs prior to oral glucose challenge; type: ADME, organism-based; details: in vivo
Mus musculus [7] = assay: Effect on insulin level in diabetic ob/ob mouse administered at 30 mg/kg, po measured post glucose challenge; type: ADME, organism-based; details: in vivo
In short: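 ob/ob mice aged 9–10 weeks, 6–8 per group, given an oral glucose tolerance test with oral dosing at −4.5 and −0.5 h (vehicle captisol). Plasma glucose and insulin were measured after the glucose challenge. Values are mean ± SEM.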

Mus musculus [8] = assay: Effect on urine glucose levels in diabetic db/db mouse administered orally at 4.5 and 0.5 hrs prior to oral glucose challenge; type: ADME; details: in vivo
Rattus norvegicus [9] = assay: Effect on plasma glucose levels in lean ZDF fa/fa rat administered at 30 mg/kg dosed at 4.5 and 0.5 hrs prior to oral glucose challenge by oral glucose tolerance test; type: ADME, organism-based; details: in vivo
Rattus norvegicus [10] = assay: Reduction in plasma insulin level in diabetic ZDF fa/fa rat at 30 mg/kg, po administered as single dose measured after 60 mins; type: ADME, organism-based; details: in vivo, 1 h
In short: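 Twelve-week-old male ZDF (fa/fa) rats with fasted basal glucose of 500–550 mg/dL, food removed 3–4 h before dosing. A single oral dose was given with vehicle 15% captisol. Plasma glucose and insulin were measured from serial tail-snip bleeds, n = 8/group, mean ± SEM.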

[11] = Half life in po dosed diabetic ZDF rat; type: ADME, organism-based; details: in vivo
[12] = Oral bioavailability in diabetic ZDF rat; type: ADME, organism-based; details: in vivo
[13] = Cmax in po dosed diabetic ZDF rat; type: ADME, organism-based; design: route oral; details: in vivo
[14] = AUC in po dosed diabetic ZDF rat; type: ADME, organism-based; details: in vivo
[15] = Clearance in iv dosed diabetic ZDF rat; type: ADME, organism-based; details: in vivo
In short: (§1)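 ZDF (fa/fa) rats dosed intravenously; clearance and steady-state volume of distribution derived from plasma concentration–time data.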

[16] = Volume of distribution at steady state in iv dosed diabetic ZDF rat; type: ADME, organism-based; details: in vivo, read-out: Vdss
In short: as §1

Rattus norvegicus [17] = assay: Effect on plasma insulin level in diabetic ZDF fa/fa rat assessed as plasma insulin levels at 5 mg/kg, iv prime dose with continuous infusion at 64 ug/kg/min for 4 days (reference value: 3.9 +/- 0.6 ng/ml); type: ADME, organism-based; details: in vivo, 96 h
Rattus norvegicus [18] = assay: Toxicity in diabetic ZDF rat assessed as increase in beta-catenin mRNA levels in liver administered at 130 mg/kg/day infused over 20 hrs; type: organism-based; details: in vivo
Rattus norvegicus [19] = assay: Toxicity in diabetic ZDF rat assessed as increase in beta-catenin mRNA levels in lungs administered at 130 mg/kg/day infused over 20 hrs; type: organism-based; details: in vivo
Rattus norvegicus [20] = assay: Toxicity in diabetic ZDF rat assessed as increase in beta-catenin mRNA levels in colon administered at 130 mg/kg/day infused over 20 hrs; type: organism-based; details: in vivo
Rattus norvegicus [21] = assay: Toxicity in diabetic ZDF rat assessed as increase in beta-catenin mRNA levels in adipose tissue administered at 130 mg/kg/day infused over 20 hrs; type: organism-based; details: in vivo
Rattus norvegicus [22] = assay: Toxicity in diabetic ZDF rat assessed as increase in cyclin D1 mRNA levels in brain administered at 130 mg/kg/day infused over 20 hrs; type: organism-based; details: in vivo
Rattus norvegicus [23] = assay: Toxicity in diabetic ZDF rat assessed as increase in cyclin D1 mRNA levels in liver administered at 130 mg/kg/day infused over 20 hrs; type: organism-based; details: in vivo
Rattus norvegicus [24] = assay: Toxicity in diabetic ZDF rat assessed as increase in cyclin D1 mRNA levels in lung administered at 130 mg/kg/day infused over 20 hrs; type: organism-based; details: in vivo
Rattus norvegicus [25] = assay: Toxicity in diabetic ZDF rat assessed as increase in cyclin D1 mRNA levels in colon administered at 130 mg/kg/day infused over 20 hrs; type: organism-based; details: in vivo
Rattus norvegicus [26] = assay: Toxicity in diabetic ZDF rat assessed as increase in cyclin D1 mRNA levels in adipose tissue administered at 130 mg/kg/day infused over 20 hrs; type: organism-based; details: in vivo
Mus musculus [27] = assay: Effect on insulin level in diabetic db/db mouse at 30 mg/kg administered at 4.5 and 0.5 hrs prior to oral glucose challenge; type: ADME, organism-based; details: in vivo
In short: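 db/db mice, 6–8 per group, fasted ~6 h (food removed 3 h before prebleed), dosed orally at −4.5 and −0.5 h relative to oral glucose (vehicle 10% captisol). Tail-snip blood glucose was read by glucometer or analyzer; plasma insulin was measured by ELISA.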

Mus musculus [28] = species on record: Mus musculus; assay: Effect on insulin levels in streptozotocin-treated mouse fed with high fat diet; type: ADME; details: in vivo
In short: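 Mice on a high-fat diet with intermittent streptozotocin were dosed orally at −4.5 and −0.5 h before oral glucose challenge. Post-challenge glucose AUC and insulin were measured.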

Rattus norvegicus [29] = assay: Effect on plasma insulin level in obese ZDF fa/fa rat at 30 mg/kg dosed at 4.5 and 0.5 hrs prior to oral glucose challenge measured at -250 mins (reference value: 7.2 +/- 0.6 ng/ml); type: ADME, organism-based; details: in vivo
Rattus norvegicus [30] = assay: Effect on plasma insulin level in obese ZDF fa/fa rat at 30 mg/kg dosed at 4.5 and 0.5 hrs prior to oral glucose challenge measured at -45 mins (reference value: 6.9 +/- 0.3 ng/ml); type: ADME, organism-based; details: in vivo
Rattus norvegicus [31] = assay: Effect on plasma insulin level in obese ZDF fa/fa rat at 30 mg/kg dosed at 4.5 and 0.5 hrs prior to oral glucose challenge measured at 25 mins (reference value: 8.5 +/- 0.7 ng/ml); type: ADME, organism-based; details: in vivo
Rattus norvegicus [32] = assay: Effect on plasma insulin level in obese ZDF fa/fa rat at 30 mg/kg dosed at 4.5 and 0.5 hrs prior to oral glucose challenge measured at 60 mins (reference value: 7.8 +/- 0.8 ng/ml); type: ADME, organism-based; details: in vivo
Rattus norvegicus [33] = assay: Effect on plasma insulin level in lean ZDF fa/fa rat at 30 mg/kg dosed at 4.5 and 0.5 hrs prior to oral glucose challenge measured at -250 mins (reference value: 0.2 +/- 0.1 ng/ml); type: ADME, organism-based; details: in vivo
Rattus norvegicus [34] = assay: Effect on plasma insulin level in lean ZDF fa/fa rat at 30 mg/kg dosed at 4.5 and 0.5 hrs prior to oral glucose challenge measured at -45 mins (reference value: 0.2 +/- 0.1 ng/ml); type: ADME, organism-based; details: in vivo
Rattus norvegicus [35] = assay: Effect on plasma insulin level in lean ZDF fa/fa rat at 30 mg/kg dosed at 4.5 and 0.5 hrs prior to oral glucose challenge measured at 25 mins (reference value: 0.4 +/- 0.1 ng/ml); type: ADME, organism-based; details: in vivo
Rattus norvegicus [36] = assay: Effect on plasma insulin level in lean ZDF fa/fa rat at 30 mg/kg dosed at 4.5 and 0.5 hrs prior to oral glucose challenge measured at 60 mins (reference value: 0.3 +/- 0.1 ng/ml); type: ADME, organism-based; details: in vivo, 1 h

Sequence of Angiopoietin-1 receptor (Q02763 whole entry, canonical isoform): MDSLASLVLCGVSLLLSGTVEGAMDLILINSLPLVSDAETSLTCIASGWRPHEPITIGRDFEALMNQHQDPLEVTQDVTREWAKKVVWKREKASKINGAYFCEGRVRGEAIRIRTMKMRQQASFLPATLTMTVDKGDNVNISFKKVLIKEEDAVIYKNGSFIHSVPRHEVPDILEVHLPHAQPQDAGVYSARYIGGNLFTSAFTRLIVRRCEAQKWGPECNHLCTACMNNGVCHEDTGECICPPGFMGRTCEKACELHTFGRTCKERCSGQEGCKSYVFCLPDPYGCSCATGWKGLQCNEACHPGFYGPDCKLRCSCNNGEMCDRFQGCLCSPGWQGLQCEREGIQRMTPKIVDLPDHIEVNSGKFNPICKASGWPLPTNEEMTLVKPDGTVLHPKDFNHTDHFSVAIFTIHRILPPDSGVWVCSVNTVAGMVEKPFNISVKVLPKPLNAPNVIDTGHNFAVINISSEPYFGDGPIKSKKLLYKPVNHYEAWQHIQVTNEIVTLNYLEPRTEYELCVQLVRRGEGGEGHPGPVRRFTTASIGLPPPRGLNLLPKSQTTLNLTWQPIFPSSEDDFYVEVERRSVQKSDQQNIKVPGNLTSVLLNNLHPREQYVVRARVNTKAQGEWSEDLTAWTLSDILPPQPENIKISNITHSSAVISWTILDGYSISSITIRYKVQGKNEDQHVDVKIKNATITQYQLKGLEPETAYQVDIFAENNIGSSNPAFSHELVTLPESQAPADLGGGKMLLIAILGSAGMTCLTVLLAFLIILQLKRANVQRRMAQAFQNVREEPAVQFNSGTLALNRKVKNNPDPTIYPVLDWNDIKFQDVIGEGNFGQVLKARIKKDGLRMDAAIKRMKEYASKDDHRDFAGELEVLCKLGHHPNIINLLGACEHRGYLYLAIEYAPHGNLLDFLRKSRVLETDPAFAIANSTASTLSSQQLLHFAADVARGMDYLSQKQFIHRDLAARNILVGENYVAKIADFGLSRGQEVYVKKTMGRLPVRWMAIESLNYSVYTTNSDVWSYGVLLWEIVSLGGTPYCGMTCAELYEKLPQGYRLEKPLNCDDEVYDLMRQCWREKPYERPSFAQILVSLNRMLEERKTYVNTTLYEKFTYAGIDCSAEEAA

pIC50 (Angiopoietin-1 receptor): < 5.30
pIC50 [1]: < 5.30
half-life [2]: 109 min
bioavailability [4]: 36%
concentration at 20 min [5]: 15000 ng/mL
half-life [6]: 92 min
half-life [11]: 92 to 98 min
bioavailability [12]: 36 to 43%
Cmax [13]: 400 ng/mL
AUC [14]: 1420 ng·h/mL
clearance [15]: 43 mL/min/kg
Vd [16]: 3.6 L/kg
Activity (Rattus norvegicus [17]): 3.1 ng/mL
Activity (Rattus norvegicus [29]): 6.3 ng/mL
Activity (Rattus norvegicus [30]): 5.3 ng/mL
Activity (Rattus norvegicus [31]): 4.8 ng/mL
Activity (Rattus norvegicus [32]): 5.2 ng/mL
Activity (Rattus norvegicus [33]): 0.3 ng/mL
Activity (Rattus norvegicus [34]): 0.3 ng/mL
Activity (Rattus norvegicus [35]): 0.6 ng/mL
Activity (Rattus norvegicus [36]): 0.4 ng/mL
Structure (SMILES): Cc1c[nH]c(-c2cnc(NCCNc3ccc(C#N)cn3)nc2-c2ccc(Cl)cc2Cl)n1 [LADUVIGLUSIB]
Activity (Rattus norvegicus [3]): Non-Toxic
Activity (Mus musculus [7]): Toxic
Activity (Mus musculus [8]): Non-Toxic
Activity (Rattus norvegicus [9]): Non-Toxic
Activity (Rattus norvegicus [10]): Toxic
Activity (Rattus norvegicus [18]): Non-Toxic
Activity (Rattus norvegicus [19]): Non-Toxic
Activity (Rattus norvegicus [20]): Non-Toxic
Activity (Rattus norvegicus [21]): Non-Toxic
Activity (Rattus norvegicus [22]): Non-Toxic
Activity (Rattus norvegicus [23]): Non-Toxic
Activity (Rattus norvegicus [24]): Non-Toxic
Activity (Rattus norvegicus [25]): Non-Toxic
Activity (Rattus norvegicus [26]): Non-Toxic
Activity (Mus musculus [27]): Non-Toxic
Activity (Mus musculus [28]): Toxic
